Reference: ChEMBL document CHEMBL1765056, “Cytotoxic oleanane-type saponins from Albizia inundata” (J Nat Prod, 2011)
Calls of active or inactive are those of the source. No cut-off for these calls is given here.

Legend:
Format in all cases: functional, cell-based
[1] = system: SK-MEL-28; assay: Cytotoxicity against human SK-MEL-28 cells harboring BRAF […]/PTEN mutation assessed as membrane disintegration by phase contrast microscopy
Method in brief: (§1)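 Cells treated with increasing concentrations of saponins, then examined by phase-contrast microscopy for membrane disintegration.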

[2] = species on record: Homo sapiens; assay: Cytotoxicity against human MDA1986 cells assessed as membrane disintegration by phase contrast microscopy; method in brief: as §1
[3] = Cytotoxicity against human JMAR cells assessed as cell viability by MTS assay
Method in brief: (§2)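 Pure compounds tested at five concentrations from 50 nM to 20 uM. Readout is MTS viability, with IC50 derived per cell line. JMAR and MDA1986 are head and neck squamous carcinoma lines. B16F10 is a murine melanoma line and SKMEL28 a human melanoma line, both BRAF V600E; SKMEL28 also carries a PTEN mutation.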

[4] = Cytotoxicity against human MDA1986 cells assessed as cell viability by MTS assay; method in brief: as §2
[5] = system: SK-MEL-28; assay: Cytotoxicity against human SK-MEL-28 cells harboring BRAF […]/PTEN mutation assessed as cell viability by MTS assay; method in brief: as §2
[6] = system: B16-F10; assay: Cytotoxicity against mouse B16F10 cells harboring BRAF […] mutation assessed as membrane disintegration by phase contrast microscopy; method in brief: as §1
[7] = system: B16-F10; assay: Cytotoxicity against mouse B16F10 cells harboring BRAF […] mutation assessed as cell viability by MTS assay; method in brief: as §2
[8] = system: JMAR; assay: Cytotoxicity against human JMAR cells assessed as membrane disintegration by phase contrast microscopy; method in brief: as §1

SMILES	Activity [1]	Activity [2]	IC50 [3] [µM]	IC50 [4] [µM]	IC50 [5] [µM]	Activity [6]	IC50 [7] [µM]	Activity [8]
CC1(C)CC[C@]2(C(=O)O)CC[C@]3(C)C(=CC[C@@H]4[C@@]5(C)CC[C@H](O[C@@H]6O[C@H](CO[C@@H]7OC[C@H](O)[C@H](O)[C@H]7O[C@@H]7OC[C@H](O)[C@H](O)[C@H]7O)[C@@H](O)[C@H](O)[C@H]6O)C(C)(C)[C@@H]5CC[C@]43C)[C@@H]2C1	inactive	inactive	11.5	8.2	8.1	inactive	6.3	inactive
CC(=O)N[C@H]1[C@H](O[C@H]2CC[C@]3(C)[C@H]4CC=C5[C@@H]6CC(C)(C)[C@@H]7C[C@]6(C(=O)O7)[C@H](O)C[C@@]5(C)[C@]4(C)CC[C@H]3C2(C)C)O[C@H](CO[C@@H]2OC[C@H](O)[C@H](O)[C@H]2O[C@@H]2OC[C@@H](O)[C@H](O)[C@H]2O)[C@@H](O)[C@@H]1O [PROSAPOGENIN 4]	–	–	> 20	> 20	> 20	–	> 20	–
CC1(C)CC[C@]2(C(=O)O)CC[C@]3(C)C(=CC[C@@H]4[C@@]5(C)CC[C@H](O[C@@H]6O[C@H](CO)[C@@H](O)[C@H](O)[C@H]6O[C@@H]6O[C@H](CO)[C@@H](O)[C@H](O)[C@H]6O)C(C)(C)[C@@H]5CC[C@]43C)[C@@H]2C1 [ACUTOSIDE A]	–	–	> 20	> 20	> 20	–	> 20	–
CC1(C)CC[C@]2(C(=O)O)[C@H](O)C[C@]3(C)C(=CC[C@@H]4[C@@]5(C)CC[C@H](O[C@@H]6O[C@H](CO[C@@H]7OC[C@H](O)[C@H](O)[C@H]7O[C@@H]7OC[C@H](O)[C@H](O)[C@H]7O)[C@@H](O)[C@H](O)[C@H]6O[C@@H]6O[C@H](CO)[C@@H](O)[C@H](O)[C@H]6O)C(C)(C)[C@@H]5CC[C@]43C)[C@@H]2C1	–	–	> 20	> 20	> 20	–	> 20	–
CC(=O)N[C@H]1[C@H](O[C@H]2CC[C@]3(C)[C@H]4CC=C5[C@@H]6CC(C)(C)CC[C@]6(C(=O)O)CC[C@@]5(C)[C@]4(C)CC[C@H]3C2(C)C)O[C@H](CO[C@@H]2OC[C@H](O)[C@H](O)[C@H]2O)[C@@H](O)[C@@H]1O	inactive	inactive	8.7	7.3	12.4	inactive	4.7	inactive
CC(=O)N[C@H]1[C@H](O[C@H]2CC[C@]3(C)[C@H]4CC=C5[C@@H]6CC(C)(C)CC[C@]6(C(=O)O)[C@H](O)C[C@@]5(C)[C@]4(C)CC[C@H]3C2(C)C)O[C@H](CO[C@@H]2OC[C@H](O)[C@H](O)[C@H]2O)[C@@H](O)[C@@H]1O	inactive	inactive	2.8	1.8	9.2	inactive	5.1	inactive
CC1(C)CC[C@]2(C(=O)O)CC[C@]3(C)C(=CC[C@@H]4[C@@]5(C)CC[C@H](O[C@@H]6O[C@H](CO[C@@H]7OC[C@H](O)[C@H](O)[C@H]7O[C@@H]7OC[C@@H](O)[C@H](O)[C@H]7O)[C@@H](O)[C@H](O)[C@H]6O)C(C)(C)[C@@H]5CC[C@]43C)[C@@H]2C1 [PITHEDULOSIDE C]	inactive	inactive	10.1	9	8.6	inactive	6.9	inactive
CC(=O)N[C@H]1[C@H](O[C@H]2CC[C@]3(C)[C@H]4CC=C5[C@@H]6CC(C)(C)[C@@H]7C[C@]6(C(=O)O7)[C@H](O)C[C@@]5(C)[C@]4(C)CC[C@H]3C2(C)C)O[C@H](CO[C@@H]2OC[C@H](O)[C@H](O)[C@H]2O[C@@H]2OC[C@H](O)[C@H](O)[C@H]2O)[C@@H](O)[C@@H]1O	–	–	> 20	> 20	> 20	–	> 20	–
CC1(C)CC[C@]2(C(=O)O)[C@H](O)C[C@]3(C)C(=CC[C@@H]4[C@@]5(C)CC[C@H](O[C@@H]6O[C@H](CO[C@@H]7OC[C@H](O)[C@H](O)[C@H]7O[C@@H]7OC[C@@H](O)[C@H](O)[C@H]7O)[C@@H](O)[C@H](O)[C@H]6O[C@@H]6O[C@H](CO)[C@@H](O)[C@H](O)[C@H]6O)C(C)(C)[C@@H]5CC[C@]43C)[C@@H]2C1	–	–	> 20	> 20	> 20	–	> 20	–
